Assay outcomes deposited in PubChem by Sanford-Burnham Center for Chemical Genomics.
SUMO1-SIM PPI – modulators of SUMO1 protein-protein interactions, primary screen, biochemical, uHTS. SUMO1 binding to a labelled peptide, TR-FRET, 1 h. inhibition, % at 20 µM. actives 0.33% (n = 360,000). Small ubiquitin-related modifier 1 (Homo sapiens), P63165; in the data active means inhibition above about 37%
Target sequence (P63165 whole entry, looked up): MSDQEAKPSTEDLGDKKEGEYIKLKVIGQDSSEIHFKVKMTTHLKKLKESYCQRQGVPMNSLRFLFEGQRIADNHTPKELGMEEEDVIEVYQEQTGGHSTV
Scp-1 inhibitor – Scp-1 phosphatase inhibitors, primary screen, biochemical, colorimetric, uHTS. inhibition, % at 20 µM. Recombinant Scp1, phosphopeptide, malachite green phosphate absorbance. actives 0.88% (n = 340,000);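 active means inhibition above about 50% at 20 µM, limit read from the data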
Target sequence (Q9GZU7 76-261 limits assumed): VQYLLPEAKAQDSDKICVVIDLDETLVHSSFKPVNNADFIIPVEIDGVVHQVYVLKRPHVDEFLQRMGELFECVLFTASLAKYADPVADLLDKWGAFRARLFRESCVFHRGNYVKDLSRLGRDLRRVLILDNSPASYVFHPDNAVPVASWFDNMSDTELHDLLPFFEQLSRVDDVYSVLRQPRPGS
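System: SCP-1 catalytic domain; Reagent: Phospho 17-mer peptide substrate; Doses: one concentration, 20 µM, with 1.0% DMSO; Incubation: 45 min room-temperature reaction, 5 min colour, 30 min stabiliser; Signal: Phosphate-binding colour reagent, absorbance read at 630 nm.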
STEP block – STEP phosphatase inhibitors, primary screen, biochemical, fluorescence intensity, uHTS; recombinant STEP, OMFP fluorogenic substrate; inhibition, % at 20 µM; actives 0.25% (n = 360,000);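 active means inhibition at 20 µM, scaled per plate between control wells, above about 37%, limit read from the data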
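System: isolated STEP enzyme; schedule: 20 min enzyme reaction at room temperature, protected from light; medium: Bis-Tris buffer pH 6.0, 2.5 mM DTT, 0.005% Tween 20; signal: fluorescence, 480/540 nm; dosing: single compound dose of 20 µM, 1% DMSO final; also added: OMFP substrate, 25 µM final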
LMPTP block – LMPTP phosphatase inhibitors, primary screen, biochemical, fluorescence intensity, uHTS; actives 0.22% (n = 360,000); recombinant LMPTP-A, OMFP fluorogenic substrate; AID 651560, 2012; inhibition, % at 20 µM;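 active means compounds that cut the enzyme signal by at least half of the control window in the single-dose screen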
Target sequence (P24666 whole entry, looked up): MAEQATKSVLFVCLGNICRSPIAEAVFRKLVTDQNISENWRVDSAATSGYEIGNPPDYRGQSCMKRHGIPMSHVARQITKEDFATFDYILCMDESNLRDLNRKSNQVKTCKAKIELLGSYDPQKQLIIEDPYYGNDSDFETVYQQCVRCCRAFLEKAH
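Test system: LMPTP-A phosphatase enzyme; input: 0.625 nM LMPTP-A final; reagent: OMFP substrate, 400 µM final; compound dosing: 20 µM single dose, 3% DMSO; incubation: 50 min dark incubation at room temperature; measured by: endpoint fluorescence intensity from OMFP dephosphorylation; measure: % inhibition relative to no-enzyme and uninhibited control wells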
DNMT1 inh – human DNMT1 methyltransferase inhibitors, primary screen, biochemical, molecular beacon, fluorescence, HinP1I cleavage, uHTS | DNA (cytosine-5)-methyltransferase 1 (Homo sapiens), P26358 | inhibition (reported as % activation of signal), % at 10 µM | AID 588458, 2011 | actives 0.83% (n = 360,000); in the data active means inhibition above about 50%
Beacon interf DR – spectral interference with molecular beacon fluorescence, dose response, artefact control for DNMT1 inhibitor project, biochemical, fluorescent molecular beacon; AID 602382, 2012; 200 tested, under 10 active; IC50, µM; spectral interference counter-screen; shares compounds with DNMT1 inh; call rule not given here
DNMT1 confirm – DNMT1 methyltransferase inhibitor retest, confirmation, biochemical, molecular beacon, fluorescence, single concentration. shares compounds with DNMT1 inh. DNMT1 molecular beacon HinP1I cleavage. inhibition, % at 10 µM. actives 8% (n = 2,300);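 active means average inhibition of at least 30% in the single-concentration confirmation test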
DNMT1 interf – counter-screen for DNMT1 inhibitors: spectral interference | shares compounds with DNMT1 inh | DNMT1 molecular beacon spectral interference counterscreen, fluorescence 485/520 | activation (fluorescence interference), % at 10 µM | actives 1% (n = 2,300);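 active means activation of at least 30% at 10 µM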;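 further: DNMT1 catalytic domain with a HinP1I cleavage step and a FAM/dabcyl DNA beacon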
Numbers stand for hits; . = inactive; / = no result shown. Sampled rows, rich in hits. Any-hit rate of the full collection: about 1.7%.

SMILES | SUMO1-SIM PPI | Scp-1 inhibitor | STEP block | LMPTP block | DNMT1 inh | DNMT1 confirm | DNMT1 interf | others
Cc1ccc(NC(=O)Cn2cnc(C(=O)Nc3ccc(C)c(C)c3)n2)cc1C | . | . | . | . | 52 | . | .
Cc1ccc(NC(=O)CN2CCOCC2)cc1 | . | . | . | . | . | / | /
COc1ccc(NC(=O)C2CCN(S(=O)(=O)c3cccc4cccnc34)CC2)cc1 | . | . | . | . | . | / | /
Cc1ccc([N+](=O)[O-])cc1N=Nc1c(C)[nH]n(C(N)=S)c1=O | . | . | . | . | . | / | /
O=C(O)c1cc(-c2cc3ccccc3o2)nn1-c1ccccc1 | . | . | . | . | . | / | /
COc1ccc(CCNc2ccc(C(CC(N)=O)NC(=O)Cc3ccc(Br)cc3)cc2[N+](=O)[O-])cc1 (centres undefined) | . | . | . | . | 55.5 | . | .
CCOC(=O)c1ccc(-c2ccc(/C=N/NC(=O)CN(c3cccc(C)c3)S(C)(=O)=O)o2)cc1 | . | . | . | . | 57 | . | .
COc1cc(C(=O)c2nccc3cc(OC)c(OC)cc23)c([N+](=O)[O-])cc1OC | . | . | . | . | 58 | . | .
COc1ccc(Oc2c(OC)cc(NCc3ccc(CN)cc3)c3ncccc23)cc1 | . | / | . | . | 95 | 33 | . | Beacon interf DR=.
N#CCCN(C(=O)COC(=O)COc1ccccc1Cc1ccccc1)c1ccccc1 | . | . | . | . | 60 | . | .
O=C(N/N=C/c1cc(Br)cc(Br)c1O)c1ccncc1 | / | . | / | / | / | / | /
NC(c1ccccc1)c1csc(Nc2cc(Oc3ccccc3)ncn2)n1 (centres undefined) | . | / | . | . | . | / | /
N#CC1=C(N)OC2=C(C(=O)CCC2)C1c1ccncc1 (centres undefined) | . | . | . | . | 75 | . | .
Cc1ccc(S(=O)(=O)N2[C@H](C(C)C)[C@H]3[C@H]4C(=O)N(c5ccccc5)C(=O)[C@H]4CC(=O)[C@H]3[C@@H]2c2ccccc2)cc1 | . | / | . | . | . | / | /
CCCC1NC(=O)c2cc3ccccc3cc2-n2c1nc1ccc(C)cc1c2=O (centres undefined) | . | / | . | . | . | / | /
Cc1ccc(NC(=O)CN2C(=O)S/C(=C\c3cccn3-c3cccc(C(=O)O)c3)C2=O)c(C)c1 | . | 83.9 | 70.7 | . | 85.5 | 69.4 | . | Beacon interf DR=.
O=C1NC(c2ccccc2)=C(c2ccc3ccccc3n2)C(c2ccc(F)cc2)N1 (centres undefined) | . | . | . | . | . | / | /
c1coc(-c2ccc3nncn3c2)c1 | 87 | / | . | . | 102 | 76 | . | Beacon interf DR=.
Cc1cc(N2CCN(C(=O)c3[nH]c(C(F)(F)F)nc3-c3ccccc3)CC2)c2ccccc2n1 | . | / | . | . | . | / | /
Oc1ccc(C[C@H]2CN([C@@H](Cc3ccccc3)CN3CCC[C@@H]3CN3C(=S)NC[C@@H]3Cc3ccccc3)C(=S)N2CC2CCCCC2)cc1 | . | / | . | . | . | / | /
COc1cc(/C=C2/C(=O)NN(c3cccc(Cl)c3)C2=O)cc(OC)c1O | . | . | . | . | . | / | /
O=C(Nc1ccc(N2CCCC2)cc1)c1ccccc1F | . | . | . | . | 72.4 | . | .
CN(C)c1cccc(C(=O)NCCCSc2ccccc2)c1 | . | . | . | . | . | / | /
CCN(CC)CCNc1nc2cc(OC)c(OC)cc2c2nc(-c3ccccc3)nn12 | . | . | . | . | 67 | . | . | Beacon interf DR=.
CCCn1c(SCc2nc3sc(C)c(C)c3c(=O)[nH]2)nc2ccccc2c1=O | . | . | . | . | 54 | . | .
SMILES | SUMO1-SIM PPI | Scp-1 inhibitor | STEP block | LMPTP block | DNMT1 inh | DNMT1 confirm | DNMT1 interf | others
O=C1c2ccccc2-c2c1c1ccccc1c(=O)n2-c1ccccc1 | . | . | . | . | . | . | .
CCCS(=O)(=O)NC(=O)C1(C)CCCN(C(=O)c2cc(-c3cccs3)oc2C)C1 (centres undefined) | . | / | . | . | . | / | /
COc1ccc(-c2csc(NC(=O)CN3C(=O)C4CC=CCC4C3=O)n2)cc1OC (centres undefined) | . | . | . | . | . | / | /
O=C(NC(c1ccc(Cl)cc1)c1cnccn1)C1CCN(CCCOc2ccccc2)CC1 (centres undefined) | . | / | . | . | . | / | /
O=C(CCN1CCN(c2ccccc2)CC1)N/N=C/c1ccc(O)c(O)c1O | . | . | . | 67 | 79 | . | .
CCC1CCCCN1C(=O)NC(=O)c1ccccc1 (centres undefined) | . | . | . | . | . | / | /
CCCOC1CCCN(C(=O)c2ccc(OC3CCN(Cc4ccccn4)CC3)cc2)C1 (centres undefined) | . | . | . | . | . | / | /
O=C1NN(c2ccccc2)C(=O)/C1=C/c1ccc(Sc2cccc3ccccc23)o1 | . | . | . | . | 66 | 69 | . | Beacon interf DR=.
O=C(CN1C(=O)/C(=C/c2ccco2)SC1=S)NC1CCS(=O)(=O)C1 (centres undefined) | . | 58 | 45 | . | 76 | . | .
Cn1c2ccccc2c2c(=O)oc3ccccc3c21 | . | . | . | . | 52 | . | . | Beacon interf DR=.
CC1CCN(S(=O)(=O)N2CCC(C(=O)NCc3cccnc3)CC2)CC1 | . | . | . | . | . | / | /
COc1ccc(O)c(-c2cc(-c3ccccc3[N+](=O)[O-])[nH]n2)c1 | . | . | . | . | 86 | . | .
O=C1NC[C@H](CCCCN2C[C@H](Cc3ccccc3)N(CC3CCCCC3)C(=O)C2=O)N(CCc2ccccc2)C1=O | . | / | / | . | / | / | /
COc1ccc(CN(C)CCCn2ccc(N)nc2=O)cc1OC | . | / | . | . | . | / | /
O=C(N/N=C/c1cc(Br)c(Br)o1)C(O)c1ccccc1 (centres undefined) | . | . | . | . | 77 | . | .
O=C(C[C@H]1C/C=C\C[C@@H](Cc2ccc(F)cc2)C(=O)O[C@H](c2ccccc2)CNC1=O)N[C@@H](CO)Cc1ccccc1 | . | . | . | . | 85 | . | .
CC(=O)N(c1ccccc1)c1nc2ccccc2s1 | . | . | . | . | . | / | /
Cc1oc(-c2ccc(Cl)cc2)cc1-c1nn2c(-c3ccoc3C)nnc2s1 | . | . | . | . | 93.2 | . | .
COc1ccc(C(=O)Nc2ccc(NC(=O)c3cccs3)cc2)cc1[N+](=O)[O-] | . | . | . | . | . | . | .
COC(=O)\C(C(C)=O)=C(/C=C/C=C/C=C/N(C)C)N(C)C | . | 74 | . | . | 109 | 37 | . | Beacon interf DR=.
